Data set [1] concerns Sprague-Dawley rats. Description: Conditioned taste aversion test. The format is in vivo, rat.
Data set [2] has as its system Sprague-Dawley rats. Description: MCH-induced food intake in satiated rats. It is filed as in vivo, rat. The conditions noted are these: 2 nmole i.c.v. Summed up: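 Cannulated male Sprague-Dawley rats were kept in wire-bottom cages >3 weeks and screened by drinking >5 ml/1 h after 50 ng angiotensin II. Satiated rats got 10 μl i.c.v. over 2 min at 7–8 a.m.: aCSF, MCH 2 nmole, or MCH plus test compound (1 or 5 nmole). Vehicles were DMSO-matched (up to 5% v/v). Food came 10 min later; cumulative intake over 4 h; ANOVA/Bonferroni.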

In the next data set the target is Muscarinic M3 (Homo sapiens, UniProt P20309). Description: Radioligand displacement. The format is binding.
Muscarinic M3, sequence (P20309 whole entry): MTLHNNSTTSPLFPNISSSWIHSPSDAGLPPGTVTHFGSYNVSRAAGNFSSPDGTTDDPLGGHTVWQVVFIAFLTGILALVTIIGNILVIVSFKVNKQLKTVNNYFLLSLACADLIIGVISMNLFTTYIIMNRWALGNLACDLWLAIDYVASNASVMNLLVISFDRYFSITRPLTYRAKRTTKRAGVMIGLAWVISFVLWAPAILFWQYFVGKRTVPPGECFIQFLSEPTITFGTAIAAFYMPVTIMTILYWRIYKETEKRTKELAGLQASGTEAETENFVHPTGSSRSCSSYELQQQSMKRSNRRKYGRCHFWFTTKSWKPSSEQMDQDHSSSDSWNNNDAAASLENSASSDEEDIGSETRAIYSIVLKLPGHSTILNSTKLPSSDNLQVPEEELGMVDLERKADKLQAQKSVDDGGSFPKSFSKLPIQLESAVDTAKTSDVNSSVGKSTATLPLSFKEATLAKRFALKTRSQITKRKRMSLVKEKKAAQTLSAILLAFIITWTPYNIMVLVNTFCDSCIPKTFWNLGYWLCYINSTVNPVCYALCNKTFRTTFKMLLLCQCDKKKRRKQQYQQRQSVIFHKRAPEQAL
Another data set has as its target Adrenergic β1/β2. Description: Radioligand displacement. Conditions: read-out: BINDING Adrenergic β1/β2; displacement of specific radioactive ligand. (In a radioligand displacement assay an active substance lowers the binding of a labelled ligand.)
The next data set has as its target Histamine H1 (Homo sapiens, UniProt P35367). Description: Radioligand displacement. The format is binding.
The next data set has as its target Phorobol Ester. Description: Radioligand displacement. Conditions: read-out: BINDING Phorobol Ester; displacement of specific radioactive ligand.
Data set [3] is described as follows: Pharmacokinetics in rats after intravenous administration. It is filed as in vivo. The conditions noted are these: rat, plasma, 5 mg/kg.
The target of the next data set is Dopamine D1 (Homo sapiens, UniProt P21728). Description: Radioligand displacement. It is filed as binding.
Dopamine D1, sequence (P21728 whole entry): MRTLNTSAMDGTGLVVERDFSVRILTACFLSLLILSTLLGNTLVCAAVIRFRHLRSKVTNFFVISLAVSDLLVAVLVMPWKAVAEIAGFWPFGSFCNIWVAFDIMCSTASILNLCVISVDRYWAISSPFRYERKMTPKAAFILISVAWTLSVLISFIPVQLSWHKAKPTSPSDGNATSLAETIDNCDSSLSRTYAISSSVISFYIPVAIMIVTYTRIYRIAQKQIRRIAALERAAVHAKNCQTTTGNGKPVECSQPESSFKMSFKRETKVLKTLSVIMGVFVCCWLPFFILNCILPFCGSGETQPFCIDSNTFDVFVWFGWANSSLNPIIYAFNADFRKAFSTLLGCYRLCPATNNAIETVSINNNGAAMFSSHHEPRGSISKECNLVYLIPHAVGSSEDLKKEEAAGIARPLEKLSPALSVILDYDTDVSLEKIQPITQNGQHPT
Another data set deals with Dopamine D2s (Homo sapiens, UniProt P14416). Description: Radioligand displacement. The format is binding.
Dopamine D2s, sequence (P14416 1-414 isoform P14416-2): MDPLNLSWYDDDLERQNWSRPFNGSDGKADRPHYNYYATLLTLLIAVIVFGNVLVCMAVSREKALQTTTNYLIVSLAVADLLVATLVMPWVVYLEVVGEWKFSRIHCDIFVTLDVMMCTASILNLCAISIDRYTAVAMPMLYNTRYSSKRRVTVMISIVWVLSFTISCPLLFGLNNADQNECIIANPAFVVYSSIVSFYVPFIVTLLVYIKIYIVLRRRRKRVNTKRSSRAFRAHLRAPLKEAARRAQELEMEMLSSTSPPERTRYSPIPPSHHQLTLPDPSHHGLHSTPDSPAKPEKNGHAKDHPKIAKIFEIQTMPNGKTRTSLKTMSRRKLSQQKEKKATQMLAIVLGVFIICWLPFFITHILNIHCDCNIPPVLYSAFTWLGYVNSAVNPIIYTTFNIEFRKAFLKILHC
For another data set, the target named is Opiate κ (KOR) (Homo sapiens, UniProt P41145). Description: Selectivity FLIPR activity assay. The format is cell-based. The method in brief:
(§1)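 Calcium FLIPR format: receptor-expressing cells were loaded 1 h at 37°C with fluo-4 in Hanks' balanced salt solution plus 20 mM HEPES (pH 7.4). Receptor activation was then measured as intracellular Ca2+ fluorescence in the presence of increasing test compound concentrations. The top concentration reported was 10 uM.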

In the next data set the target is GPR103 (Homo sapiens, UniProt Q96P65). Description: Radioligand displacement. It is filed as binding.
GPR103, sequence (Q96P65 whole entry, species assumed): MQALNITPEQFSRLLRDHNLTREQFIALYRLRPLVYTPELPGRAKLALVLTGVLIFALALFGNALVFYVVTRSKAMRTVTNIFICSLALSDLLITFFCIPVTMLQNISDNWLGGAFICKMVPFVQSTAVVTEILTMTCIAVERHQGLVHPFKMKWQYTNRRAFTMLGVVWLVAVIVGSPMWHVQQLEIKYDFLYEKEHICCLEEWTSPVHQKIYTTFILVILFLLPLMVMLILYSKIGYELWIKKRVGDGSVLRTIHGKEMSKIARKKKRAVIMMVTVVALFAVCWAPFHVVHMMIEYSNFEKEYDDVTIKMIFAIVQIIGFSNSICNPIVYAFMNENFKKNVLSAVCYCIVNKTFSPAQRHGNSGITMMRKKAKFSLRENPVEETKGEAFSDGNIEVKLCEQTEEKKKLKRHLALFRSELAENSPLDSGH
Data set [4] deals with T1, rat MCH1 receptor (Rattus norvegicus, UniProt P97639). Description: MCH-induced Ca2+ mobilization. The format is cell-based.
T1 sequence (P97639 whole entry): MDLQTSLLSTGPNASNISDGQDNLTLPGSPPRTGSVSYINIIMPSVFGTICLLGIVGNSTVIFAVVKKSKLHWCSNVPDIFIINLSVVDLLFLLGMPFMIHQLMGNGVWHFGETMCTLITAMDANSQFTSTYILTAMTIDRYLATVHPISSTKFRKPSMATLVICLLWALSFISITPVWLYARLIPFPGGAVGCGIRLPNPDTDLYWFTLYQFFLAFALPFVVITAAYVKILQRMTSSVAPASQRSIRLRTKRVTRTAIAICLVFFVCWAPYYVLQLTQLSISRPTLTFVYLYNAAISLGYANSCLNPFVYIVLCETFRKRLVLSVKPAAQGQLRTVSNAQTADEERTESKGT
A further data set deals with Adenosine A1 (Homo sapiens, UniProt P30542). Description: Radioligand displacement. The format is binding.
Adenosine A1, sequence (P30542 whole entry): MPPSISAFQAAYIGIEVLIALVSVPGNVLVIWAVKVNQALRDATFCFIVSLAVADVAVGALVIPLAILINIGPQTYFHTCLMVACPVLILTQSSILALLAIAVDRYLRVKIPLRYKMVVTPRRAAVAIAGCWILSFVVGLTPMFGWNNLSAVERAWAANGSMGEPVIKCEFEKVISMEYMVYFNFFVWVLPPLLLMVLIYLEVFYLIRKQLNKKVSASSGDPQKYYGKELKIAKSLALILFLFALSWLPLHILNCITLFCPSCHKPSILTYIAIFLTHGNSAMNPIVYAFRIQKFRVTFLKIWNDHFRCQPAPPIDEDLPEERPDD
The target in data set [5] is Nicotinic Acetylcholine α1, Bungarotoxin (Homo sapiens, UniProt P02708+P07510+Q07001). Description: biochemical. The format is binding.
Data set [6] concerns Sprague-Dawley rats. Description: Spontaneous locomotor activity. It is filed as in vivo, rat. Summed up: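 Cannulated male Sprague-Dawley rats were acclimatized 60 min to a novel home cage, removed, given vehicle or 5 nmole test compound i.c.v., and returned at once. An infrared beam monitor (4 × 8 frame) recorded 60 min. Beam breaks changing location counted as ambulatory; all others as non-ambulatory fine movement. n=10.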

In a further data set the target is Orexin 1R (Homo sapiens, UniProt O43613). Description: Selectivity FLIPR activity assay. It is filed as cell-based. Summed up:
as §1

For the next data set, the target named is Prostanoid EP4 (Homo sapiens, UniProt P35408). Description: Radioligand displacement. It is filed as binding.
Prostanoid EP4, sequence (P35408 whole entry): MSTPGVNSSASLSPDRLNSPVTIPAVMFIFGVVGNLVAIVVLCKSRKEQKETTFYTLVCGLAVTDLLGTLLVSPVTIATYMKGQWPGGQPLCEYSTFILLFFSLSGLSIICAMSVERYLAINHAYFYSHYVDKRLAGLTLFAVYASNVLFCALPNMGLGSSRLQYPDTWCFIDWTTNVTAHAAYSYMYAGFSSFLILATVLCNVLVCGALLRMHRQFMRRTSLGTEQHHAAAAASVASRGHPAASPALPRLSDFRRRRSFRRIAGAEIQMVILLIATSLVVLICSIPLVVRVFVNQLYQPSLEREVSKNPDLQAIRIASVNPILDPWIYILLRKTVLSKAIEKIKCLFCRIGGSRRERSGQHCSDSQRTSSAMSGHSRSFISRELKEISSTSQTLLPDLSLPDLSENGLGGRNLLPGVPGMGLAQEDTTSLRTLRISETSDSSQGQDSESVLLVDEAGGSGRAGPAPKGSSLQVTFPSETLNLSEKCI
For another data set, the target named is Opiate μ (OP3, MOP) (Homo sapiens, UniProt P35372). Description: Radioligand displacement. The format is binding.
In a further data set the target is Rolipram. Description: Radioligand displacement. The conditions noted are these: read-out: BINDING Rolipram; displacement of specific radioactive ligand.
In the next data set the target is NPY2R (Homo sapiens, UniProt P49146). Description: Selectivity FLIPR activity assay. It is filed as cell-based. Summed up: as §1
Another data set addresses hERG channel (Homo sapiens, UniProt Q12809). Description: in vitro hERG electrophysiology assay. It is filed as cell-based. (Block of hERG is tested as a sign of cardiac risk.)
The next data set has as its target Muscarinic M2 (Homo sapiens, UniProt P08172). Description: Radioligand displacement. It is filed as binding.
The target of another data set is GPR10 (Homo sapiens, UniProt P49683). Description: Selectivity FLIPR activity assay. The format is cell-based. Summed up:
as §1

A further data set addresses Adenosine A2A (Homo sapiens, UniProt P29274). Description: Radioligand displacement. The format is binding.
Data set [7] concerns the target T1, rat MCH1 receptor. The format is binding.
Another data set deals with MCH2R (Homo sapiens, UniProt Q969V1). Description: Selectivity FLIPR activity assay. The format is cell-based. The method in brief:
as §1

Data set [8] addresses Transporter, Norepinephrine (NET) (Homo sapiens, UniProt P23975). Description: Radioligand displacement. It is filed as binding.

SMILES strings stand for the structures. Entries after “also recorded” stand apart in the source; their conditions may differ.

hERG channel, sequence (Q12809 whole entry): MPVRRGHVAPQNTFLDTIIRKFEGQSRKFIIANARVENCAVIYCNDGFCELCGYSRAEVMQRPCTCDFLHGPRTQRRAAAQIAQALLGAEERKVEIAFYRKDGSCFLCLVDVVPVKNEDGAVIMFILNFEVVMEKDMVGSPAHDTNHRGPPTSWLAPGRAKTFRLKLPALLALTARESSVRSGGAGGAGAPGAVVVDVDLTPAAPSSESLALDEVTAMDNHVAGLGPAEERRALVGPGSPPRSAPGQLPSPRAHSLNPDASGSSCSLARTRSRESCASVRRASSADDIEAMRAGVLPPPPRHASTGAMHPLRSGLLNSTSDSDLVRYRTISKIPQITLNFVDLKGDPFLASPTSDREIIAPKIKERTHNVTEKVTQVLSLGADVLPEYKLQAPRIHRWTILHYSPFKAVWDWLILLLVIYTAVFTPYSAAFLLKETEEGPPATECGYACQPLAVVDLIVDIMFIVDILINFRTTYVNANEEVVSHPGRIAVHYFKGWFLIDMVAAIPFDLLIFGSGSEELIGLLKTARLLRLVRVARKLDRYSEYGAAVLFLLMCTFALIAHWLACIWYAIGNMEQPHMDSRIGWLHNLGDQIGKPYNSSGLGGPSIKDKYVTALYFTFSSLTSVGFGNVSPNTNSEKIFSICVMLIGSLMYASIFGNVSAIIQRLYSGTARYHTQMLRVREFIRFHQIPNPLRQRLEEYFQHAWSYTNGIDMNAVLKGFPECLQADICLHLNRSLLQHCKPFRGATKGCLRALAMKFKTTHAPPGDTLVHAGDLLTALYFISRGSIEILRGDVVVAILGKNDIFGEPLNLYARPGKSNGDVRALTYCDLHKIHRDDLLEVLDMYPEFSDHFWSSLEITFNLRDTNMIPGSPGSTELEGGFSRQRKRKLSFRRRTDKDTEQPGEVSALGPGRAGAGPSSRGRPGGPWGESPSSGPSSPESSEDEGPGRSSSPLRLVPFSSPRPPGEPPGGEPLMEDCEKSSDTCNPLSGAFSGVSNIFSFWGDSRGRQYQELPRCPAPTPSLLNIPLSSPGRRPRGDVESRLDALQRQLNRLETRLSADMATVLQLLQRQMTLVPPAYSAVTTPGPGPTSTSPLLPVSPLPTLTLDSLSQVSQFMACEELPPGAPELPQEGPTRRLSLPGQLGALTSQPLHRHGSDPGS
Opiate κ (KOR), sequence (P41145 whole entry): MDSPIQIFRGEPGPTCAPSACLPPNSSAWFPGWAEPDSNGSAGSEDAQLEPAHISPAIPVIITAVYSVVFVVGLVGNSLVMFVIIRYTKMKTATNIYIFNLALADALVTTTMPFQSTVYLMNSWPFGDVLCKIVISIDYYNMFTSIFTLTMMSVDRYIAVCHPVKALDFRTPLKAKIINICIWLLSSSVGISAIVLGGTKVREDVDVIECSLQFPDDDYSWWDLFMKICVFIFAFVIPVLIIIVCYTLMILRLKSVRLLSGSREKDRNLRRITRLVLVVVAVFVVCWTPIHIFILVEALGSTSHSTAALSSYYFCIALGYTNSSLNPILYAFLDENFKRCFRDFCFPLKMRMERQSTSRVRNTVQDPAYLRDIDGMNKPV
MCH2R, sequence (Q969V1 whole entry): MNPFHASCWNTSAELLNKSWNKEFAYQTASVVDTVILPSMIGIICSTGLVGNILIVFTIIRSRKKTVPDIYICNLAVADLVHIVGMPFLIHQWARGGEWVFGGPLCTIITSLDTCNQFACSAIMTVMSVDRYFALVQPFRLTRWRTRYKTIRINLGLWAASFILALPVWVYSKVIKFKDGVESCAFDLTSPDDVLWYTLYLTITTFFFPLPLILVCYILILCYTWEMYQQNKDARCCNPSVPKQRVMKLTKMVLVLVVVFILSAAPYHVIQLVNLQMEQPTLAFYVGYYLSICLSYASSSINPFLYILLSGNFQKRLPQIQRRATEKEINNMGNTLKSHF

Regarding `[Cl-].[Li+]` [LiCl, Lithium chloride, reference compound], the taste aversion effect entry in the data set with Sprague-Dawley rats [1] (300 mg/kg, i.p., positive control, P<0.01 vs. vehicle group) is “robust taste aversion effect”.

As for `CSCC[C@@H]1NC(=O)[C@@H](NC(=O)[C@H](CCCNC(=N)N)NC(=O)[C@H](CC(C)C)NC(=O)[C@H](CCSC)NC(=O)[C@H](CC(=O)O)NC(=O)[C@H](Cc2ccccc2)NC(=O)[C@@H](N)CC(=O)O)CSSC[C@@H](C(=O)N[C@@H](Cc2c[nH]c3ccccc23)C(=O)N[C@@H](CCC(N)=O)C(=O)N[C@H](C(=O)O)C(C)C)NC(=O)[C@@H]2CCCN2C(=O)[C@H](CCCNC(=N)N)NC(=O)[C@H](Cc2ccc(O)cc2)NC(=O)[C@H](C(C)C)NC(=O)[C@H](CCCNC(=N)N)NC(=O)CNC(=O)[C@H](CC(C)C)NC1=O` [MCH, Melanin-concentrating hormone], the “feeding after intracerebroventricular injection” value with Sprague-Dawley rats [2] was “induced rapid and robust feeding”.

In the case of `C[C@@H](CNCc1ccccc1)N1C[C@H](CCCNC(=N)N)N(CCc2cccc(F)c2)C1=S` [TPI 1361-17, N-(3-{(4S)-1-[(1S)-2-(benzylamino)-1-methylethyl]-3-[2-(3-fluorophenyl)ethyl]-2-thioxoimidazolidin-4-yl}propyl)guanidine], the IC50 at Muscarinic M3, on Adrenergic β1/β2, on Histamine H1, on Phorobol Ester, at Dopamine D1 and at Dopamine D2s was more than 1000 nM throughout. The IC50 is more than 1000 nM on GPR103; more than 1000 nM at Adenosine A1; more than 1000 nM in data set [5]; more than 1000 nM at Prostanoid EP4; more than 1000 nM on Opiate μ (OP3, MOP); more than 1000 nM on Rolipram. The IC50 against hERG channel is more than 10000 nM; at Muscarinic M2, more than 1000 nM; at Adenosine A2A, more than 1000 nM; against rat MCH1 receptor [7], 31.8 ± 8.66 nM; in data set [8] it was more than 1000 nM. Further, the Tmax – broadly, the time from dosing to the highest level – in data set [3] was 4.98 min. In addition, the total exposure AUC(0-inf) (commonly the area under the concentration-time curve extrapolated to infinity) in data set [3] (AUC0-∞ (mean value), intravenous, mean) was 2440 ng·h/mL. Further, in [3] (plasma elimination half-life (mean value), intravenous, mean), the half-life (usually the time in which the quantity being followed falls by half) is 2.7 h. Besides, the “selectivity for MCH1 receptor compared to kappa opioid receptors” value on Opiate κ (KOR) is reported as “more than 1,000 fold”. For the same molecule, the “pA2 (Schild regression)” value on rat MCH1 receptor [4] (MCH dose response curves with increasing concentrations of antagonist) came to 9.43. Further, the “effect on basal Ca2+ level by itself” value at rat MCH1 receptor [4] (compound alone, no MCH) is reported as “did not change the basal Ca^2+ level”. The same molecule showed a Schild regression slope on rat MCH1 receptor [4] (r^2 = 0.975) of 1.085 ± 0.010. Further, the “ambulatory and non-ambulatory movements vs vehicle” value in the data set with Sprague-Dawley rats [6] (five nmole i.c.v., monitored for 60 minutes) is reported as “no significant differences”. Besides, in the data set with Sprague-Dawley rats [6] (five or one nmole i.c.v.), the “detectable changes in movement” value is on record as “did not exhibit any detectable changes in movement”. For the same molecule, the “selectivity for MCH1 receptor compared to orexin 1R” value at Orexin 1R is given as “more than 1,000 fold”. In addition, the “aversive effect in taste aversion test” value in the data set on Sprague-Dawley rats [1] (10 nmole, i.c.v., saccharin preference) is “did not result in any aversive effect”. The “selectivity for MCH1 receptor compared to neuropeptide Y2” value on NPY2R is on record as “more than 1,000 fold”. Also, the “activity in a hERG channel assay” value at hERG channel (result in words) is recorded as “not show activity; also recorded: no activity was detected”. Also, the “selectivity for MCH1 receptor compared to prolactin releasing peptide receptor” value at GPR10 was “more than 1,000 fold”. Further, at rat MCH1 receptor [7] (rat MCH1 receptor membranes), the “displacement of the binding of [125I] MCH” value is “completely displaced”. In addition, at MCH2R, the “selectivity for MCH1 receptor compared to human MCH2 receptor” value is given as “more than 1,000 fold”.
